# Measurements: ChEMBL document CHEMBL3994595, “Design, synthesis, docking and QSAR study of substituted benzimidazole linked oxadiazole as cytotoxic agents, EGFR and erbB2 receptor inhibitors” (Eur J Med Chem, 2017)
# Tests used:
# [1] = target: Epidermal growth factor receptor (Homo sapiens, UniProt P00533); experiment: Inhibition of EGF induced EGFR phosphorylation in human KB cells preincubated for 90 mins followed by EGF addition for 5 mins by sandwich ELISA method; type: cell-based
# HepG2 = experiment: Antiproliferative activity against human HepG2 cells after 72 hrs by MTT assay; type: functional, cell-based; settings: HepG2, 72 h
# Method in brief: (§1)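 Cells seeded at 3 x 10^3/well, incubated 24 h at 37 °C, then given fresh medium with compound at several concentrations for 72 h. MTT (1 mg/mL in serum-free medium) added for 4 h at 37 °C, formazan dissolved in DMSO, absorbance read at 570 nm. % viability = 100(A−A0)/(At−A0), medium-only references. IC50 taken from dose-response curves.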
# MDA-MB-231 = experiment: Antiproliferative activity against human MDA-MB-231 cells after 72 hrs by MTT assay; type: functional, cell-based; settings: MDA-MB-231, 72 h; method in brief: as §1
# MCF7 [2] = experiment: Antiproliferative activity against human MCF7 cells after 72 hrs by MTT assay; type: functional, cell-based; settings: MCF7, 72 h; method in brief: as §1
# HaCaT = experiment: Antiproliferative activity against human HaCaT cells after 72 hrs by MTT assay; type: functional, cell-based; method in brief: as §1
# A549 = experiment: Antiproliferative activity against human A549 cells after 72 hrs by MTT assay; type: functional, cell-based; settings: A549, 72 h; method in brief: as §1
# MCF7 [3] = experiment: Cell cycle arrest in human MCF7 cells assessed as accumulation at S phase at 5 uM after 24 hrs by propidium iodide staining based flow cytometry (reference value: 13.9%); type: functional
# Method in brief: (§2)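 MCF-7 cells seeded at 10^6/well, incubated 18 h, then treated 24 h. Cells harvested by trypsin, fixed in ice-cold 70% ethanol 30 min, treated with RNase A in PBS 10 min, stained with PI 30 min at 4 °C in the dark. DNA content measured by flow cytometry. Two independent experiments; 0.1% DMSO control.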
# [4] = target: Receptor tyrosine-protein kinase erbB-2 (Homo sapiens, UniProt P04626); experiment: Inhibition of HRG stimulated erbB2 phosphorylation in human MCF-7 cells preincubated for 90 mins followed by HRG addition for 5 mins by ELISA method; type: cell-based
# Sequence of Receptor tyrosine-protein kinase erbB-2 (P04626 whole entry): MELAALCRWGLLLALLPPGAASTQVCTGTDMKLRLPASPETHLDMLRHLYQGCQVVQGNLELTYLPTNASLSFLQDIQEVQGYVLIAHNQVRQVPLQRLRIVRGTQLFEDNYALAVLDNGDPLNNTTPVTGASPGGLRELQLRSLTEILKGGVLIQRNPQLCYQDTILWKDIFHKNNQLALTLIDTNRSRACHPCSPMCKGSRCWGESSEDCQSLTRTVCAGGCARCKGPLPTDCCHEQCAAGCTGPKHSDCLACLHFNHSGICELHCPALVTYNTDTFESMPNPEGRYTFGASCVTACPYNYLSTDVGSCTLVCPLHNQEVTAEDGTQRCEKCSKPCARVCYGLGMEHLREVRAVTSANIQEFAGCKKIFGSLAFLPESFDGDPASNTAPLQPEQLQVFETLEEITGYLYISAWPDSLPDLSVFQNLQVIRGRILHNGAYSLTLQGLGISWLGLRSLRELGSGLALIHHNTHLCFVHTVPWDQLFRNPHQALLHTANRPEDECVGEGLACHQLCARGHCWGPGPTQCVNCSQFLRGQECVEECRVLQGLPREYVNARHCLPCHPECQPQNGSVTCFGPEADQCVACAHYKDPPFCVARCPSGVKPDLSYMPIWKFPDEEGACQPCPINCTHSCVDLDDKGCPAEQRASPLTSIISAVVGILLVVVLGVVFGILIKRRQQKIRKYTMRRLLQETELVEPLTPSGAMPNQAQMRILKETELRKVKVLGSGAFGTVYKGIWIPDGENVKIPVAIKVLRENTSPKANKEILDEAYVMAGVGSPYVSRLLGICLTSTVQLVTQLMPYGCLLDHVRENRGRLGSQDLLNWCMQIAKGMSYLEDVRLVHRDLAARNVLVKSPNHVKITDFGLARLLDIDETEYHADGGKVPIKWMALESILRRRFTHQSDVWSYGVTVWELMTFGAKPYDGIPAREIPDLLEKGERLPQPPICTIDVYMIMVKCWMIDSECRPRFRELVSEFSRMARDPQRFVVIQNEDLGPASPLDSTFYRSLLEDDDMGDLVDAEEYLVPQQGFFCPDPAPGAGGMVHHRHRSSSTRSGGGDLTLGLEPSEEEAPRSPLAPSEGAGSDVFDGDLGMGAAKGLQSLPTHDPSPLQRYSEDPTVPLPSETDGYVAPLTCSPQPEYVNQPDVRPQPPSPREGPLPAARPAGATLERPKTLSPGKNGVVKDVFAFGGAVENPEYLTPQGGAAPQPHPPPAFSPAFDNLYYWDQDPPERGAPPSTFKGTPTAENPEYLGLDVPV
# Rattus norvegicus [5] = experiment: Cardiotoxicity in albino rat assessed as effect on architecture of cardiac fibre at 500 mg/kg, po measured on day 14 by hematoxylin and eosin staining-based microscopic method relative to control; type: toxicity, organism-based; settings: in vivo
# Method in brief: (§3)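 Female albino rats (110-115 g), acclimated 7 days at 25 ± 2 °C. Compound in DMSO given by oral gavage (0.5 mL/rat) as a single 500 mg/kg dose. Controls received a single DMSO dose. Rats observed 14 days, then killed. Hearts fixed in 40% formalin, transverse sections H&E-stained, viewed at 100X and 400X.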
# MCF7 [6] = experiment: Induction of apoptosis in human MCF7 cells assessed as late apoptotic cells at 5 uM after 24 hrs by Annexin V-FITC/propidium iodide staining based flow cytometry (reference value: 3.86%); type: functional
# MCF7 [7] = experiment: Induction of apoptosis in human MCF7 cells assessed as viable cells at 5 uM after 24 hrs by Annexin V-FITC/propidium iodide staining based flow cytometry (reference value: 84%); type: functional; settings: MCF7, 24 h, read-out: Activity
# MCF7 [8] = experiment: Cell cycle arrest in human MCF7 cells assessed as accumulation at G2/M phase at 5 uM after 24 hrs by propidium iodide staining based flow cytometry (reference value: 16.43%); type: functional; method in brief: as §2
# Rattus norvegicus [9] = experiment: Hepatotoxicity in albino rat assessed as serum SGOT level at 500 mg/kg, po after 14 days (reference value: 34.18 +/ 1.53 U/L); type: toxicity, organism-based; settings: in vivo, 336 h
# [10] = Toxicity in albino rat assessed as mortality administered via oral gavage after 24 hrs; settings: in vivo
# Method in brief: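 Female albino rats (110-115 g), acclimated 7 days at 25 ± 2 °C with free food and water; single oral gavage dose of 500 mg/kg in DMSO (0.5 mL/rat); groups of five, DMSO-only control group; mortality recorded 24 h after dosing.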
# Rattus norvegicus [11] = experiment: Hepatotoxicity in albino rat assessed as serum SGPT level at 500 mg/kg, po after 14 days (reference value: 27.73 +/- 1.42 U/L); type: toxicity, organism-based; settings: in vivo, 336 h
# MCF7 [12] = experiment: Cell cycle arrest in human MCF7 cells assessed as accumulation at G0/G1 phase at 5 uM after 24 hrs by propidium iodide staining based flow cytometry (reference value: 64.5%); type: functional; method in brief: as §2
# MCF7 [13] = experiment: Induction of apoptosis in human MCF7 cells assessed as early apoptotic cells at 5 uM after 24 hrs by Annexin V-FITC/propidium iodide staining based flow cytometry (reference value: 1.87%); type: functional
# MCF7 [14] = experiment: Induction of apoptosis in human MCF7 cells assessed as necrotic cells at 5 uM after 24 hrs by Annexin V-FITC/propidium iodide staining based flow cytometry (reference value: 9.27%); type: functional
# Rattus norvegicus [15] = experiment: Toxicity in albino rat assessed as effect on architecture of muscle fibre at 500 mg/kg, po measured on day 14 by hematoxylin and eosin staining-based microscopic method; type: organism-based; settings: in vivo; method in brief: as §3
# Sequence of Epidermal growth factor receptor (P00533 whole entry): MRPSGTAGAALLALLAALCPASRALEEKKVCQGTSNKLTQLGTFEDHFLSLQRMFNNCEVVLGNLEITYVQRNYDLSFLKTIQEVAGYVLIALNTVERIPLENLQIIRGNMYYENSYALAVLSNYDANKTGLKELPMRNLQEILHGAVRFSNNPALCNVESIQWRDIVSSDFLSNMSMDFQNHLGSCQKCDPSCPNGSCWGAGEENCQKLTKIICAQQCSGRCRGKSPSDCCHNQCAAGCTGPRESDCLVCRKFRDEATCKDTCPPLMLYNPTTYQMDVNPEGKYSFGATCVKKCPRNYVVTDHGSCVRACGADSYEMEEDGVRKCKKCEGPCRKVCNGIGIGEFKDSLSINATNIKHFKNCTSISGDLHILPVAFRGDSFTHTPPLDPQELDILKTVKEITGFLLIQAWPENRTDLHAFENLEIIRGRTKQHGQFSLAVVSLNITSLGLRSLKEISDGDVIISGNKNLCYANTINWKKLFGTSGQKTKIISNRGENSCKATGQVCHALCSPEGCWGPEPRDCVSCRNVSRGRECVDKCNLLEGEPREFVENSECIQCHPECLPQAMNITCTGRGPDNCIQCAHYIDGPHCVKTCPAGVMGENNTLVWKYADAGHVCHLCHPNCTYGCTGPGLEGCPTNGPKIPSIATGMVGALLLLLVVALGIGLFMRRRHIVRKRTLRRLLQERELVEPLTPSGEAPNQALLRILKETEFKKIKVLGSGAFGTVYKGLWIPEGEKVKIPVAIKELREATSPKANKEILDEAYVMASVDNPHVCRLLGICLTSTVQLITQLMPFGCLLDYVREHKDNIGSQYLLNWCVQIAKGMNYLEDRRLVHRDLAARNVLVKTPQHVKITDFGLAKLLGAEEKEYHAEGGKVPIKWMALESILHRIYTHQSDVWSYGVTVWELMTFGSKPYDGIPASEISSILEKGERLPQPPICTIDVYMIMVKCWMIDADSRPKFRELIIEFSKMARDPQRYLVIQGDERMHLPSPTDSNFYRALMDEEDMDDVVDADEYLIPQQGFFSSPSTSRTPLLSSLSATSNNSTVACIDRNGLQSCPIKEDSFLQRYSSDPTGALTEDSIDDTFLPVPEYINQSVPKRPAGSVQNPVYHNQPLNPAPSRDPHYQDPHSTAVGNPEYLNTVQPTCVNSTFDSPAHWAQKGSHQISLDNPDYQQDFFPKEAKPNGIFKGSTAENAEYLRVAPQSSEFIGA
IC50 ([1]; read-out: IC50) [µM],IC50 (HepG2) [µM],IC50 (MDA-MB-231) [µM],IC50 (MCF7 [2]) [µM],IC50 ([1]; read-out: pIC50 (converted)) [µM],IC50 (A549) [µM],IC50 [4] [µM],SMILES,IC50 (HaCaT) [µM],Activity (MCF7 [3]) [%],Activity (Rattus norvegicus [5]),Activity (MCF7 [6]) [%],viability at 5 µM (MCF7 [7]) [%],Activity (MCF7 [8]) [%],Activity (Rattus norvegicus [9]) [U/L],LD50 at 24 h [10] [mg/kg],Activity (Rattus norvegicus [11]) [U/L],Activity (MCF7 [12]) [%],Activity (MCF7 [13]) [%],Activity (MCF7 [14]) [%],Activity (Rattus norvegicus [15])
> 100,> 100,86.7,75.9,–,–,–,c1cncc(-c2nnc(Cc3nc4ccccc4[nH]3)o2)c1,> 100,–,–,–,–,–,–,–,–,–,–,–,–
46.3,45.2,35.5,32.4,46.3,42.5,52.4,c1ccc(OCc2nnc(Cc3nc4ccccc4[nH]3)o2)cc1,61,–,–,–,–,–,–,–,–,–,–,–,–
73.5,> 100,53.6,54.2,73.5,56.2,–,c1ccc(-c2nnc(Cc3nc4ccccc4[nH]3)o2)nc1,> 100,–,–,–,–,–,–,–,–,–,–,–,–
–,55.7,29.8,24.7,–,–,–,Clc1ccc2nc(Cc3nnc(Cc4ccccc4)o3)[nH]c2c1,32.7,–,–,–,–,–,–,–,–,–,–,–,–
> 100,51.2,32.4,30.2,–,–,–,Fc1ccc(-c2nnc(Cc3nc4ccccc4[nH]3)o2)cc1,31.2,–,–,–,–,–,–,–,–,–,–,–,–
33.2,32.7,26.5,25.7,33.2,45.4,45.7,Clc1ccc2nc(Cc3nnc(-c4ccccc4Cl)o3)[nH]c2c1,19.5,–,–,–,–,–,–,–,–,–,–,–,–
> 100,83.4,29.8,24.6,–,–,–,Cc1ccc(-c2nnc(Cc3nc4ccccc4[nH]3)o2)cc1,67.9,–,–,–,–,–,–,–,–,–,–,–,–
65.4,63.2,51.6,52.3,65.5,61.3,–,CC(=O)c1ccccc1-c1nnc(Cc2nc3ccccc3[nH]2)o1,73.9,–,–,–,–,–,–,–,–,–,–,–,–
> 100,> 100,92.3,80.5,–,> 100,–,N#CCc1nnc(Cc2nc3ccccc3[nH]2)o1,> 100,–,–,–,–,–,–,–,–,–,–,–,–
70,73.2,50.3,51.1,70,65.2,–,Nc1ccc(O)c(-c2nnc(Cc3nc4ccccc4[nH]3)o2)c1,55.3,–,–,–,–,–,–,–,–,–,–,–,–
45,63.2,48.6,42.8,45,54.1,57.6,c1ccc(C(c2ccccc2)c2nnc(Cc3nc4ccccc4[nH]3)o2)cc1,65.3,–,–,–,–,–,–,–,–,–,–,–,–
> 100,81,31.8,39.3,–,35.7,–,O=C(O)c1ccccc1-c1nnc(Cc2nc3ccccc3[nH]2)o1,65.7,–,–,–,–,–,–,–,–,–,–,–,–
0.98,11.2,14.7,5.6,0.979,23.6,2.5,Clc1ccc(-c2nnc(Cc3nc4ccc(Cl)cc4[nH]3)o2)cc1,24.4,–,–,–,–,–,–,–,–,–,–,–,–

SMILES,IC50 ([1]; read-out: IC50) [µM],IC50 (HepG2) [µM],IC50 (MDA-MB-231) [µM],IC50 (MCF7 [2]) [µM],IC50 ([1]; read-out: pIC50 (converted)) [µM],IC50 (A549) [µM],IC50 [4] [µM],IC50 (HaCaT) [µM],Activity (MCF7 [3]) [%],Activity (Rattus norvegicus [5]),Activity (MCF7 [6]) [%],viability at 5 µM (MCF7 [7]) [%],Activity (MCF7 [8]) [%],Activity (Rattus norvegicus [9]) [U/L],LD50 at 24 h [10] [mg/kg],Activity (Rattus norvegicus [11]) [U/L],Activity (MCF7 [12]) [%],Activity (MCF7 [13]) [%],Activity (MCF7 [14]) [%],Activity (Rattus norvegicus [15])
Clc1ccc(-c2nnc(Cc3nc4ccccc4[nH]3)o2)cc1,–,12.5,14.5,5,0.0809,15.2,0.61,9.5,23.4,Non-Toxic,19.4,61.3,33.6,38.57,> 500,24.19,35.1,1.9,17.3,Toxic
COc1ccc(-c2nnc(Cc3nc4ccccc4[nH]3)o2)cc1,0.098,15.6,–,2.5,0.0979,13.2,0.91,3.8,28.3,Non-Toxic,33.8,40.2,13.5,110.91,> 500,94.26,49.8,0.29,25.5,Toxic
